# Assay outcomes from PubChem BioAssay.
# Apaf-1 inh – inhibitors of human Apaf-1 apoptosome, primary screen, biochemical, DEVD-Rh110 fluorescence, uHTS. hit rate 0.71% among 330,000. inhibition, % at 20 µM. reconstituted apoptosome caspase-3 activity; active means inhibition of at least 40% at 20 µM;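 further: plate controls were DMSO wells for no effect and DEVD-CHO caspase inhibitor wells for full effect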
#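 System: reconstituted apoptosome with Apaf-1, cytochrome c, caspase-9, procaspase-3, dATP; Signal: Rh110 fluorescence intensity; Schedule: 30 min compound preincubation, 50 min activation, room temperature; Reagent: cytochrome c trigger plus (Z-DEVD)2-Rh110 caspase-3 substrate.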
# PAFAH2 FP inh – PAFAH2 enzyme inhibitors, primary screen, biochemical, fluorescence polarization, human. recombinant PAFAH2, FP-rhodamine activity probe. Platelet-activating factor acetylhydrolase 2, cytoplasmic (Homo sapiens), Q99487. inhibition, % at 3.39 µM. hit rate 0.99% among 340,000;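 active means inhibition above the mean over all tested compounds plus 3 SD, cut at about 30% in these data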;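 further: inhibitors block probe labeling of enzyme so polarization drops; 0% = enzyme with DMSO and 100% = wells lacking PAFAH2 protein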
# pPAFAH inh – pPAFAH enzyme inhibitors, primary screen, biochemical, fluorescence polarization, human | recombinant pPAFAH, FP-rhodamine probe fluorescence polarization | inhibition, % at 3.39 µM | hit rate 1.5% among 330,000;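 active means inhibition above the mean inhibition across the screen plus 3 SD, cut at about 25% in these data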;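 further: inhibitors block binding of the rhodamine activity-based probe so polarization drops; 0% = enzyme with DMSO and 100% = wells lacking pPAFAH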
# Target sequence (Q13093 whole entry, looked up): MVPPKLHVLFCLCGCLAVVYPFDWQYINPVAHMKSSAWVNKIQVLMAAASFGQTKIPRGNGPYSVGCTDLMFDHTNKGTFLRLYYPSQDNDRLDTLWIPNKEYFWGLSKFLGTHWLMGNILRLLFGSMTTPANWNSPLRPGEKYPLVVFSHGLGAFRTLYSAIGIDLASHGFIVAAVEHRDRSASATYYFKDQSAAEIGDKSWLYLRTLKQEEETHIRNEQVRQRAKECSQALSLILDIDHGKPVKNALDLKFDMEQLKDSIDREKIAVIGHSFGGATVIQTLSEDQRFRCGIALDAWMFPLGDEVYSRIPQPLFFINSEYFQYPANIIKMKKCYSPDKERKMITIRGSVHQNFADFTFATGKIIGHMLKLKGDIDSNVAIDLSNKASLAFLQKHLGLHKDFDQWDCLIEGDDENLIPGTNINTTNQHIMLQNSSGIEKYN
# PREPL inh – PREPL enzyme inhibitors, primary screen, biochemical, fluorescence polarization; Prolyl endopeptidase-like (Homo sapiens), Q4J6C6; recombinant PREPL, fluorescence polarization activity-based probe; inhibition, % at 5.96 µM; hit rate 0.68% among 320,000; AID 2751, 2010; in the data active means inhibition above about 43%;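 further: 0% = enzyme with DMSO and 100% = wells lacking enzyme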
# PAFAH1B2 FP inh – PAFAH1B2 enzyme inhibitors, primary screen, biochemical, fluorescence polarization, human | Platelet-activating factor acetylhydrolase IB subunit alpha2 (Homo sapiens), P68402 | recombinant PAFAH1B2, FP-rhodamine activity probe | inhibition, % at 3.39 µM | hit rate 1.2% among 340,000;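 active means inhibition above the mean of all tested compounds plus 3 SD, cut at about 24% in these data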;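 further: 0% = enzyme with DMSO and 100% = wells lacking PAFAH1B2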
# PAFAH1B3 inh – PAFAH1B3 enzyme inhibitors, primary screen, biochemical, fluorescence polarization, human | Platelet-activating factor acetylhydrolase IB subunit alpha1 (Homo sapiens), Q15102 | recombinant PAFAH1B3, FP-rhodamine probe | inhibition, % at 3.39 µM | hit rate 0.28% among 340,000;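 active means inhibition above the screen-wide average of all tested compounds plus 3 SD, cut at about 25% in these data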;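 further: 0% = enzyme with DMSO only and 100% = wells lacking PAFAH1B3 protein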
# Starred values were filed as active, the others as inactive; / = no result shown; ! = not active in a repeat. Most compounds without a hit are left out; they make up all but 3.5% or so of the library.
SMILES,Apaf-1 inh,PAFAH2 FP inh,pPAFAH inh,PREPL inh,PAFAH1B2 FP inh,PAFAH1B3 inh
O=C(C[C@@H]1C/C=C/CC[C@@H](Cc2ccc(F)cc2)C(=O)O[C@H](c2ccccc2)CNC1=O)NCCO,6,-2,3,14,24*,-5
CCN(CC)c1ccc(NC(=O)CSc2nc(C3CC3)nc3ccccc23)cc1C,12,7,31*,-4,4,7
COc1ccc(N(C(=O)c2ccco2)C(C(=O)NC2CCCC2)c2ccc(OC)c(OC)c2)cc1 (centres undefined),3,1,7,-6,-2,-2
CC(=O)Nc1ccc2c(c1)Cc1c-2cc(Br)c(N)c1Br,/,-2,/,/,5,2
COc1ccc2cc1Oc1ccc(cc1)C[C@H]1c3c(cc(OC)c4c3Oc3c(ccc5c3[C@H](C2)N(C)CC5)O4)CCN1C,59*,5,2,15,6,5
CCCNC(=O)C1CC(=O)N(c2ccc(OCc3ccc(F)cc3)cc2)C1 (centres undefined),1,3,4,22,0,-6
O=C(CCCSc1ccccc1)Nc1ccc(Cl)c(S(=O)(=O)N2CCOCC2)c1,9,5,5,9,-3,1
Cc1ccc(NC(=O)c2ncn(CCCN[C@H](C)c3cccc4ccccc34)n2)cc1C,/,-7,/,/,3,3
CCOC(=O)N1CCC(=NNC(=O)c2cc3ccccc3cc2O)CC1,9,7,27*,3,2,11
CCOc1cc(C=O)ccc1OCCSc1ccc(Cl)cc1,14,-2,13,34,54*,-1
CCOc1ccc(S(=O)(=O)N2CCC(C(=O)N3CCN(Cc4ccccc4)CC3)CC2)cc1,13,-9,-4,12,-2,6
CC1CC(NC(=O)C2(C)CC2(Cl)Cl)CC(C)(C)C1 (centres undefined),7,-1,-4,12,26*,2
CC1CN(c2nc3ccccc3nc2SCC(=O)Nc2cccc(C(F)(F)F)c2)CC(C)O1 (centres undefined),4,-24,-8,-7,-8,-10
COCCNC(=O)c1cccc(S(=O)(=O)N2CC3(C)CC2CC(C)(C)C3)c1 (centres undefined),1,-1,1,-10,9,7
COc1ccc(C)cc1NC(=O)CCNC(=O)Cn1cnc2ccccc2c1=O,9,-4,0,15,-3,13
CC(Nc1c([N+](=O)[O-])c(=O)oc2ccccc12)c1ccccc1 (centres undefined),6,-9,-2,-4,4,-2
COc1ccc(S(=O)(=O)N2c3ccc(F)cc3CCC2C)cc1 (centres undefined),9,-11,0,15,27*,11
O=C(O)CN1C(=O)C2(OCCO2)c2cc(Br)ccc21,-14,5,5,5,8,2
O=C1NC(=O)N2CCSC2(Cc2ccccc2)N1 (centres undefined),/,1,/,/,7,8
O=C(O)CCN1C(=O)/C(=C\c2cccc(OCc3ccccc3)c2)SC1=S,12,-2,11,-21,27*,7
N#Cc1c(-c2ccc(Br)cc2)cc(-c2cccnc2)nc1N,1,-3,4,6,0,0
Cc1ccc(C(=O)O/N=C(\N)Cc2cccs2)c(Cl)c1,-7,35*,12,4,5,1
Cc1csc2c(N(C)CCO)ncnc12,-7,-3,-2,3,8,9
O=c1c(O)c(-c2ccc(O)c(O)c2)oc2cc(O)ccc12,/,66*,/,/,15,38*
Cc1ccc(C)c(NS(=O)(=O)c2ccc(-c3cnc(C4CC4)o3)cc2)c1,19,9,33*,-5,2,9
SMILES,Apaf-1 inh,PAFAH2 FP inh,pPAFAH inh,PREPL inh,PAFAH1B2 FP inh,PAFAH1B3 inh
O=C(Cc1nn[nH]n1)c1ccccc1O,-6,5,0,0,2,2
Cc1ccc(C(=O)O/N=C(\N)Cc2ccc([N+](=O)[O-])cc2)c(Cl)c1,-2,26,5,-4,4,8
CCN(CC)S(=O)(=O)c1ccc(N2CCOCC2)c(NC(=O)c2c3c(nc4ccccc24)CCC3)c1,14,17,26*,1,-6,-3
Cc1ccc(C(=O)N(CC(=O)NC2CCCC2)c2cccc(F)c2)s1,10,6,-7,0,6,0
CCOC(=O)CCCCC(=O)c1[nH]c(=O)[nH]c1CSc1nc2ccccc2[nH]1,8,27,4,10,25*,24
CCOC(=O)c1ccccc1NC(=O)CSc1nnc(C)c(=O)[nH]1,0,7,2,-1,34*,12
CC1CCN(S(=O)(=O)c2ccc(NC(=O)c3ccco3)cc2)CC1,8,-11,-5,-6,27*,9
Cc1cccc(C)c1OCC(=O)Nc1ccccc1C(=O)N1CCOCC1,-6,4,5,4,0,3
CCN(CC)C(=O)CSc1nc2cc(S(=O)(=O)N3CCOCC3)ccc2n1CC,6,0,2,-1,-1,12
O=S1(=O)CCOC[C@H](c2ccccc2)N1Cc1ccccc1F,5,-5,3,-5,29*,3
C/C(CCN1CCc2nc(-c3ccccc3)c(-c3ccccc3)cc2C1)=N\OC[C@@H](C)[C@H](OCc1ccccc1)C(C)C,47*,/,0,5,/,/
COc1cc(/C=C/C(=O)OCC(=O)NC(=O)NC(C)(C)C)cc(OC)c1OC,8,4,2,18,5,2
C=CCNc1nc(C(=O)OCC(=O)NCc2cccc(Cl)c2)cs1,10,29,25*,12,2,4
Cc1cc(NC(=O)C2(c3ccccc3)CCCC2)no1,12,4,-4,11,25*,5
Cc1ccccc1C1C2=C(Nc3[nH]n(-c4ccccc4)c(=O)c31)c1ccccc1C2=O (centres undefined),/,/,6,14,/,/
O=Cc1ccc([B-](F)(F)F)s1,/,4,/,/,-1,13
Cc1ccc(S(=O)(=O)NC(=O)NC(=O)N(C)S(=O)(=O)c2ccc(C)cc2)cc1,-9,4,4,-7,5,5
O=C(COC(=O)c1ccc([N+](=O)[O-])o1)Nc1cccc(S(=O)(=O)N2CCCCC2)c1,-23,11,2,5,1,2
COc1ccccc1CN(C)C(=O)c1ccc(COc2ccccc2)cc1,16,-15,10,12,2,3
